ChEMBL document CHEMBL1133099, “Structure-property model for membrane partitioning of oligopeptides” (J Med Chem, 2000)
Each block holds one compound with its values, some of them ahead of it. Residues, ends and D or L forms follow the SMILES beside them.

Key:
Assay type in all cases: physicochemical
[1] = pKa1 values were determined by potentiometric titrations.; conditions: read-out: pKa1
[2] = Distribution coefficient between n-octanol and hanks buffered saline solution
Outline: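 Distribution between n-octanol and Hanks buffered saline at pH 7.4, measured by the shake-flask method.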

[3] = pKa2 values were determined by potentiometric titrations.; conditions: read-out: pKa2
[4] = Ionization constant (pKa1) values were determined by potentiometric titrations.; conditions: read-out: pKa1
[5] = Ionization constant (pKa2) values were determined by potentiometric titrations.; conditions: read-out: pKa2

Structure (SMILES): CC(=O)N[C@@H](CC(=O)O)C(=O)N[C@@H](CCC(N)=O)C(=O)N[C@@H](CC(C)C)C(=O)N[C@@H](Cc1ccccc1)C(N)=O (Ac-DQLF-NH2)
pKa [1]: 3.97
logD [2]: > -2.5

Structure (SMILES): CC(=O)N[C@@H](Cc1ccccc1)C(=O)N1CCC[C@H]1C(=O)N[C@@H](Cc1ccccc1)C(=O)N[C@@H](Cc1ccc(O)cc1)C(N)=O (Ac-FPFY-NH2)
logD [2]: 1.64

Structure (SMILES): CC(=O)N[C@@H](Cc1ccc(O)cc1)C(=O)NCC(=O)NCC(=O)N[C@@H](CCC(N)=O)C(N)=O (Ac-YGGQ-NH2)
logD [2]: -2.59

Structure (SMILES): CC(=O)NCC(=O)N(C)[C@@H](Cc1ccccc1)C(=O)N[C@@H](CCCCN)C(=O)N[C@@H](CC(=O)O)C(N)=O (HELM PEPTIDE1{[ac].G.[meF].K.D.[am]}$$$$V2.0)
pKa [4]: 3.78
pKa [5]: 10.3

Structure (SMILES): CC(=O)N[C@@H](CCCCN)C(=O)N(C)CC(=O)N[C@@H](Cc1ccc(O)cc1)C(=O)N(C)[C@@H](CC(=O)O)C(N)=O (HELM PEPTIDE1{[ac].K.[Sar].Y.[meD].[am]}$$$$V2.0)
pKa [4]: 3.6
pKa [5]: 9.69

Structure (SMILES): CC(=O)N[C@@H](CCCCN)C(=O)N(C)[C@@H](Cc1ccccc1)C(=O)NCC(=O)N(C)[C@@H](CC(C)C)C(N)=O (HELM PEPTIDE1{[ac].K.[meF].G.[meL].[am]}$$$$V2.0)
pKa [3]: 9.94
logD [2]: -1.33

Structure (SMILES): CC(=O)N[C@@H](CO)C(=O)N(C)[C@@H](Cc1ccccc1)C(=O)NCC(=O)NCC(N)=O (HELM PEPTIDE1{[ac].S.[meF].G.G.[am]}$$$$V2.0)
logD [2]: -1.51

Other lines, results leading:

logD [2]: 2.42
Structure (SMILES): CC(=O)N[C@@H](Cc1ccccc1)C(=O)N[C@@H](CC(C)C)C(=O)N[C@H](C(=O)N(C)[C@@H](CC(C)C)C(N)=O)C(C)C (HELM PEPTIDE1{[ac].F.L.V.[meL].[am]}$$$$V2.0)

pKa [3]: 10.1
Structure (SMILES): CC(=O)N[C@@H](Cc1ccccc1)C(=O)N[C@@H](CCC(N)=O)C(=O)N[C@@H](CCCCN)C(=O)N(C)[C@@H](CC(C)C)C(N)=O (HELM PEPTIDE1{[ac].F.Q.K.[meL].[am]}$$$$V2.0)

pKa [4]: 3.93
Structure (SMILES): CC(=O)NCC(=O)N[C@@H](CC(C)C)C(=O)N[C@@H](CC(=O)O)C(=O)N(C)[C@@H](Cc1ccccc1)C(N)=O (HELM PEPTIDE1{[ac].G.L.D.[meF].[am]}$$$$V2.0)

logD [2]: 0.05
Structure (SMILES): CC(=O)NCC(=O)N(C)CC(=O)N[C@@H](CC(C)C)C(=O)N[C@@H](Cc1ccccc1)C(N)=O (HELM PEPTIDE1{[ac].G.[Sar].L.F.[am]}$$$$V2.0)
